Experiment [1] concerns the target T1, Kappa-type opioid receptor (Mus musculus, UniProt P33534). Description: Positive allosteric modulator activity in mouse kappa opioid receptor stably expressed in HEK293 cell membrane assessed as binding affinity of dyn A1-13 to orthosteric binding site incubated with dyn A1-13 alone for 90 mins by radioligand competition binding assay. Format: cell membranes.

Experiment [2] deals with T1, Kappa-type opioid receptor. Description: Positive allosteric modulator activity in mouse kappa opioid receptor stably expressed in HEK293 cell membrane assessed as inhibition of forskolin induced cAMP production by measuring dyn A1-13 EC50 incubated with dyn A1-13 alone measured after 30 mins by HTRF assay. It counts as functional, cell membranes. An outline of the steps:
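HEK293 stably expressing mouse KOR (2000 cells/well), pretreated 30 min at 37 °C with T20K (0.03–10 μM) or none, then dyn A1–13 with 10 μM forskolin and 0.5 mM IBMX for 30 min at 37 °C. cAMP by HTRF (665/620 nm) after 1 h at room temperature. Triplicates; normalized to top dyn A1–13 concentration; three-parameter fit, slope 1.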

The target in experiment [3] is T1, Kappa-type opioid receptor. Description: Agonist activity at mouse kappa opioid receptor […] assessed as beta-arrestin 2 recruitment using furimazine as a substrate preincubated for 5 mins followed by ligand addition measured for 35 mins by BRET assay. Format: functional, HEK293, Cell membrane.
Experiment [4] has as its target Kappa-type opioid receptor (Mus musculus) (UniProt P33534). Description: Positive allosteric modulator activity in mouse kappa opioid receptor stably expressed in HEK293 cell membrane assessed as inhibition of forskolin induced cAMP production by measuring dyn A1-13 Emax incubated with dyn A1-13 alone measured after 30 mins by HTRF assay relative to control. Conditions: filed as positive allosteric modulator, dose 0.03 µM, time 60.0 min. Format: functional, cell membranes. An outline of the steps: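 Stably transfected mouse KOR HEK293 cells were pretreated with modulator (0.03–10 μM) for 30 min at 37 °C. Dyn A1-13 or U50,488 plus forskolin (10 μM final) with IBMX were then added for a further 30 min at 37 °C. HTRF cAMP read at 665/620 nm. Normalised to the highest orthosteric agonist concentration; unconstrained three-parameter fit, slope 1; n = 4 (7 at 10 μM).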

In the case of `CC[C@H](C)[C@H](NC(=O)[C@H](CCCNC(=N)N)NC(=O)[C@H](CCCNC(=N)N)NC(=O)[C@H](CC(C)C)NC(=O)[C@H](Cc1ccccc1)NC(=O)CNC(=O)CNC(=O)[C@@H](N)Cc1ccc(O)cc1)C(=O)N[C@@H](CCCNC(=N)N)C(=O)N1CCC[C@H]1C(=O)N[C@@H](CCCCN)C(=O)N[C@@H](CC(C)C)C(=O)N[C@@H](CCCCN)C(=O)O` [ANALOG OF DYNORPHIN A], the inhibitory constant (Ki) in experiment [1] was determined as 0.3 nM. Also, the figures for the concentration for a half-maximal effect (EC50) in experiment [2] and in experiment [3] were 6.7 nM and 159 nM, respectively. Besides, the Emax in experiment [4] was 100%.
